From ChEMBL document CHEMBL3585241, “Synthesis and biological evaluation of thiabendazole derivatives as anti-angiogenesis and vascular disrupting agents” (Bioorg Med Chem, 2015)
Activity calls are given as the source filed them. The rule behind the calls is not given here.

Key:
HUVEC [1] = assay: Cytotoxicity against HUVEC assessed as inhibition of cell proliferation rate at 10 uM after 72 hrs by MTT assay relative to control; type: functional; conditions: Homo sapiens
HUVEC [2] = assay: Cytotoxicity against HUVEC assessed as inhibition of cell proliferation rate at 100 uM after 72 hrs by MTT assay relative to control; type: functional; conditions: Homo sapiens
Tubulin (Bos taurus) [3] = target: T1, Tubulin (Bos taurus) (UniProt Q6B856+Q862F3); assay: Inhibition of bovine brain tubulin polymerization at 3 uM measured every 5 secs for 0 to 3 mins , 10 secs for 3 to 5 mins, 30 secs for 5 to 10 mins, 60 secs for 10 to 17 mins by spectrophotometric analysis
Tubulin (Bos taurus) [4] = target: T1, Tubulin (Bos taurus); assay: Inhibition of bovine brain tubulin polymerization at 5 uM by spectrophotometric analysis; conditions: TDE = time-dependent effect
Procedure, shortened: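 MAP-rich bovine brain tubulin (2 mg/mL) in 80 mM PIPES pH 6.9, 2 mM MgCl2, 0.5 mM EGTA, 5% glycerol, with DMSO or compound at 5 µM. Polymerization started with 1 mM GTP at 37 °C. Absorbance at 340 nm followed over 17 min (5 s intervals to 3 min, 10 s to 5 min, 30 s to 10 min, 60 s to 17 min).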

A549 [5] = assay: Inhibition of alpha-tubulin formation in human A549 cells at 250 uM after 24 hrs by TRITC/Hoechst 33258 staining-based immunofluorescence microscopic analysis; type: cell-based
A549 [6] = assay: Cytotoxicity against human A549 cells assessed as inhibition of cell proliferation rate after 72 hrs by MTT assay; type: functional, cell-based; conditions: A549, 72 h
Procedure, shortened: (§1)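 Cells seeded at 3.5 × 10^4 cells/mL and cultured 24 h (37 °C, 5% CO2), then exposed to compounds for 72 h. DMSO at 0.5% final served as the vehicle control. IC50 taken from triplicate experiments, reported as mean.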

HepG2 = assay: Cytotoxicity against human HepG2 cells assessed as inhibition of cell proliferation rate after 72 hrs by MTT assay; type: functional, cell-based; conditions: HepG2, 72 h; procedure, shortened: as §1
HUVEC [7] = assay: Induction of vascular disruption in HUVEC after 16 hrs by inverted microscopic analysis; type: functional, cell-based; conditions: Homo sapiens
HUVEC [8] = assay: Cytotoxicity against HUVEC assessed as inhibition of cell proliferation rate after 72 hrs by MTT assay; type: functional, cell-based; conditions: Homo sapiens; procedure, shortened: as §1
HCT-116 = assay: Cytotoxicity against human HCT116 cells assessed as inhibition of cell proliferation rate after 72 hrs by MTT assay; type: functional, cell-based; conditions: HCT-116, 72 h; procedure, shortened: as §1
Tubulin (Bos taurus) [9] = target: T1, Tubulin (Bos taurus); assay: Inhibition of bovine brain tubulin polymerization at 10 uM measured every 5 secs for 0 to 3 mins , 10 secs for 3 to 5 mins, 30 secs for 5 to 10 mins, 60 secs for 10 to 17 mins by spectrophotometric analysis
A549 [10] = assay: Inhibition of alpha-tubulin formation in human A549 cells at 50 nM after 24 hrs by TRITC/Hoechst 33258 staining-based immunofluorescence microscopic analysis; type: cell-based
Thoracic aorta = assay: Antiangiogenic activity in Sprague-Dawley rat thoracic aorta ring assessed as inhibition of microvessel outgrowth at 0.33 uM measured on day 6 by inverse microscopic analysis; type: functional, tissue-based
Procedure, shortened: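 Aortas from 6-week Sprague Dawley rats taken under ether anesthesia, rinsed in serum-free M199 and cut into 1-mm rings. Rings embedded in Matrigel and held 1 h at 37 °C. Serum-free M199, with or without 20% FBS, then added with test agents at various concentrations. Sprouting imaged by inverted microscope on day 6.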

HUVEC [11] = assay: Antiangiogenic activity in HUVEC assessed as inhibition of tubular structure formation at 0.033 to 0.33 uM after 8 hrs by microscopic analysis; type: functional, cell-based; conditions: Homo sapiens

Row | SMILES | inhibition at 10 µM (HUVEC [1]) [%] | inhibition at 100 µM (HUVEC [2]) [%] | other results
1 | c1cc2[nH]c(-c3cscn3)nc2cn1 | 8 | 0 | 
2 | c1ccc(Cn2c(-c3ccccc3)nc3ccccc32)cc1 | 7 | 38 | 
3 | COC(=O)Nc1nc2cc(C(=O)c3cccs3)ccc2[nH]1 |  |  | inhibition (Tubulin (Bos taurus) [3]): Active
4 | Clc1ccc2[nH]c(-c3cscn3)nc2c1 | 7 | 53 | 
5 | Cc1ccc2nc(-c3ccccn3)[nH]c2c1 | 7 | 10 | 
6 | O=C(Nc1scnc1-c1nc2ccccc2[nH]1)NC1CC1 |  |  | inhibition (Tubulin (Bos taurus) [4]): tde
7 | c1ccc2[nH]cnc2c1 [BENZIMIDAZOLE] | 0 | 11 | inhibition (A549 [5]): Active; IC50 (A549 [6]): > 100 µM; IC50 (HepG2): > 100 µM; IC50 (HUVEC [7]): > 250 µM; IC50 (HUVEC [8]): > 100 µM; IC50 (HCT-116): > 100 µM
8 | Cc1cc2nc(-c3cscn3)[nH]c2cc1C | 0 | 0 | 
9 | CC(=O)O[C@H]1C(=O)[C@@]2(C)[C@H]([C@H](OC(=O)c3ccccc3)[C@]3(O)C[C@H](OC(=O)[C@H](O)[C@@H](NC(=O)c4ccccc4)c4ccccc4)C(C)=C1C3(C)C)[C@]1(OC(C)=O)CO[C@@H]1C[C@@H]2O |  |  | inhibition (Tubulin (Bos taurus) [9]): inactive
10 | O=C(c1ccccc1)c1ccc2[nH]c(-c3cscn3)nc2c1 |  |  | inhibition (Tubulin (Bos taurus) [4]): tde
11 | c1ccc2cc3[nH]c(-c4cscn4)nc3cc2c1 | 2 | 59 | 
12 | CC[C@]1(O)C[C@@H]2CN(CCc3c([nH]c4ccccc34)[C@@](C(=O)OC)(c3cc4c(cc3OC)N(C)[C@H]3[C@@](O)(C(=O)OC)[C@H](OC(C)=O)[C@]5(CC)C=CCN6CC[C@]43[C@@H]65)C2)C1 |  |  | inhibition (A549 [10]): Active
13 | CCN(CC)CCNC(=O)c1c(C)[nH]c(/C=C2\C(=O)Nc3ccc(F)cc32)c1C |  |  | inhibition (Thoracic aorta): Active; inhibition (HUVEC [11]): Active
